M5 antag: blocks acetylcholine activation of human M5 receptor. P08912. CHO-hM5 cells, Fluo-8 calcium fluorescence, ACh EC80. inhibition, % at 3 µM. 360,000 tested, 0.59% active;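 active means inhibition above a per-plate cutoff, the mean of that plate's test compounds plus 3 SD, cut at about 27% in these data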;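 further: 0% = acetylcholine EC80 with DMSO and 100% = DMSO without agonist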
M1 PAM: human CHRM1 positive allosteric modulation; activation, % at 3 µM; 360,000 tested, 0.088% active; P11229; AID 588819; CHO-K1 hM1, Fluo-8 calcium fluorescence, ACh EC20; 0% = ACh EC20, 100% = maximal ACh; in the data active means activation above about 19%, passing the limit was not always enough
Target sequence (P11229 whole entry, looked up): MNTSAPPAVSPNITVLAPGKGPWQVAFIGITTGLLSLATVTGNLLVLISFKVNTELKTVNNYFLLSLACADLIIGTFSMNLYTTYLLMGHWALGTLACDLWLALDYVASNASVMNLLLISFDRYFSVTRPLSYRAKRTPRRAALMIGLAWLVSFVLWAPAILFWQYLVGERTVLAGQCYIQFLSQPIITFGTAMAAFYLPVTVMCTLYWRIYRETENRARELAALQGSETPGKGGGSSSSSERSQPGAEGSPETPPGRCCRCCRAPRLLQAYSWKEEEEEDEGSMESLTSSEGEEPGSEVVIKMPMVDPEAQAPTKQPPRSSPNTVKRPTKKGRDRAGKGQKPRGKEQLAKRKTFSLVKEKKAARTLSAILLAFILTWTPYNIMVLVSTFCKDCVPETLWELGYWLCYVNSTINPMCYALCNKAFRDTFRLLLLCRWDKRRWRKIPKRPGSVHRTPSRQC
M5 ag: CHRM5 agonism in calcium assay. CHO-K1 hM5 cells, Fluo-8 calcium fluorescence; 0% DMSO wells, 100% maximal acetylcholine response. activation, % at 3 µM. 360,000 tested, 0.19% active;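 active means activation above the run's mean over test compounds plus 3 SD, cut at about 23% in these data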;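 further: signal is peak over basal fluorescence ratio across the kinetic read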
CHRM1 agonist: human M1 muscarinic receptor agonism; P11229; CHO-K1 hM1, Fluo-8 calcium fluorescence, agonist mode; 0% DMSO, 100% acetylcholine EC100; activation, % at 3 µM; 360,000 tested, 0.33% active; AID 588814;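 active means activation above the run's mean compound activation plus 3 SD, cut at about 16% in these data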;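 further: peak over basal fluorescence ratio within a 140 s kinetic read after compound addition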
CHRM1 antagonist: human CHRM1 antagonism | inhibition, % at 3 µM | CHO-K1 hM1, Fluo-8 calcium fluorescence, ACh EC80 antagonist | P11229 | 360,000 tested, 1.3% active;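 active means percent inhibition above its own plate's cutoff, namely the mean of that plate's compound wells plus 3 SD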;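 further: peak over basal fluorescence ratio during 140 s after agonist addition; 0% = ACh EC80 plus DMSO and 100% = DMSO alone without agonist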
CHRM5 PAM: potentiates acetylcholine response at human M5 receptor | 360,000 tested, 0.3% active | CHO-K1 hM5, Fluo-8 calcium, ACh EC20 PAM; 0% = ACh EC20, 100% = ACh EC100 | activation, % at 3 µM | P08912;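 active means activation above the run cutoff, the mean activation of all test compounds plus 3 SD, cut at about 18% in these data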
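System: CHO-K1 cell line with stable human muscarinic M5 receptor expression | Also added: EC20 acetylcholine as agonist stimulus | Compound: One concentration, 3 µM final (nominal) | Timing: Fluo-8 loading 80 min at 37 °C plus 30 min room temperature | Measured by: Fluo-8 calcium dye fluorescence, kinetic read | Read-out basis: % activation, ACh-normalized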
* hit, by the source's call. Most compounds without a hit are left out; they make up all but 2.1% or so of the library.

Screening O=C(CCCc1ccccc1)Nc1nncs1 returned M5 antag -3, M1 PAM 3, M5 ag -2, CHRM1 agonist -2, CHRM1 antagonist 3 and CHRM5 PAM -4.
`Cc1cc(-c2ccc(C)c(S(=O)(=O)NCC3CCN(Cc4ccccc4F)CC3)c2)on1` gave M5 antag -13, M1 PAM -23, M5 ag -7, CHRM1 agonist -5, CHRM1 antagonist 55* and CHRM5 PAM 2.
For Cc1cc(Cl)c(S(=O)(=O)NCc2cccnc2)cc1OCC(=O)NC1CCCCC1 the results were M5 antag -2, M1 PAM 5, M5 ag -2, CHRM1 agonist -3, CHRM1 antagonist -3 and CHRM5 PAM -1.
CC[C@H](C)[C@H]1CNC(=O)C(=O)N1CC1CCN(CC2CCC(C)CC2)CC1 (some centres not stated) was read as M5 antag -2, M1 PAM 4, M5 ag -3, CHRM1 agonist -10, CHRM1 antagonist -9 and CHRM5 PAM -3.
`COCCN(CC(=O)Nc1cccc(C)c1C)C(=O)c1cc(-c2ccncc2)nc2ccccc12` gave M5 antag 7, M1 PAM -17, M5 ag 5, CHRM1 agonist -1, CHRM1 antagonist 34* and CHRM5 PAM -32.
`CCOC(=O)c1ccc(N2C(=O)CC(N3CCCC(C)C3)C2=O)cc1` (configuration not stated) gave M5 antag 1, M1 PAM 2, M5 ag -1, CHRM1 agonist -3, CHRM1 antagonist -8 and CHRM5 PAM -6.
Screening Cc1ccc2nc(SCC(=O)N3CCC(Cc4ccccc4)CC3)nc(=O)n2c1 returned M5 antag 5, M1 PAM -8, M5 ag -3, CHRM1 agonist 20*, CHRM1 antagonist -2 and CHRM5 PAM -18.
Screening CCOC(=O)c1c(NC(=O)COC)sc(C)c1C returned M5 antag -1, M1 PAM 3, M5 ag 2, CHRM1 agonist -5, CHRM1 antagonist 3 and CHRM5 PAM 6.
Screening CCCNc1ncnc2nc[nH]c12 returned M5 antag 0, M1 PAM 6, M5 ag 2, CHRM1 agonist -2, CHRM1 antagonist -6 and CHRM5 PAM -2.
For CN(C)CCO[C@@H](c1ccc(Cl)cc1)c1ccccn1 the results were M5 antag 5, M1 PAM -27, M5 ag -21, CHRM1 agonist -9, CHRM1 antagonist 44* and CHRM5 PAM -18.
`O=C(Nc1ccc(F)cc1F)N1CCCN(c2ccc(C(F)(F)F)cn2)CC1` gave M5 antag 4, M1 PAM 0, M5 ag 2, CHRM1 agonist -1, CHRM1 antagonist -7 and CHRM5 PAM 6.
Screening COCCNc1oc(/C=C/c2cccc(OC)c2)nc1S(=O)(=O)c1ccccc1 returned M5 antag 5, M1 PAM 4, M5 ag -1, CHRM1 agonist -3, CHRM1 antagonist -5 and CHRM5 PAM -3.
For O=C(OCC(=O)N(Cc1ccccc1)Cc1ccccc1)c1ccccc1NCCO the results were M5 antag 21, M1 PAM -8, M5 ag 3, CHRM1 agonist 0, CHRM1 antagonist 21* and CHRM5 PAM -32.
`CNc1cccc(-c2cc(OC)ccc2OC)n1` gave M5 antag 7, M1 PAM -22, M5 ag -2, CHRM1 agonist -8, CHRM1 antagonist 42* and CHRM5 PAM -14.
`Cc1ccc(S(=O)(=O)NNC2=NCCCCC2)cc1` gave M5 antag 1, M1 PAM 7, M5 ag 3, CHRM1 agonist -5, CHRM1 antagonist -12 and CHRM5 PAM 10.
`Cc1nc(N2CCC(C)CC2)c2c(C)c(C(=O)Nc3ccc(C(F)(F)F)cc3)sc2n1` gave M5 antag 0, M1 PAM 0, M5 ag 1, CHRM1 agonist -6, CHRM1 antagonist -8 and CHRM5 PAM 10.
Screening CCCCC1=CC2=C(c3ccco3)C(=O)C(C)(OC(=O)c3ccc(OC)cc3)C(=O)C2=CN1CCCCO (configuration not stated) returned M5 antag -2, M1 PAM -2, M5 ag 5, CHRM1 agonist -4, CHRM1 antagonist 4 and CHRM5 PAM 8.
Screening O=[N+]([O-])c1cccc(-c2ccn[nH]2)c1 returned M5 antag 9, M1 PAM 31*, M5 ag 0, CHRM1 agonist -2, CHRM1 antagonist -2 and CHRM5 PAM -2.
For c1ccc2c(c1)CC1(CCCCC1)n1nnnc1-2 the results were M5 antag -3, M1 PAM 14, M5 ag 2, CHRM1 agonist -6, CHRM1 antagonist -20 and CHRM5 PAM -3.
For CC(=O)c1cccc(OCc2cc(C(=O)N(C)Cc3cnccn3)no2)c1 the results were M5 antag 1, M1 PAM 2, M5 ag 1, CHRM1 agonist -3, CHRM1 antagonist 4 and CHRM5 PAM 1.
`Cc1c(Cl)c([N+](=O)[O-])nn1CCCC(=O)Nc1c(C)n(C)n(-c2ccccc2)c1=O` gave M5 antag 17, M1 PAM -25, M5 ag -19, CHRM1 agonist -8, CHRM1 antagonist 67* and CHRM5 PAM -31.
O=C(CCC(=O)N1CCN(C2CCCCC2)CC1)Nc1nnc(C(F)(F)F)s1 was read as M5 antag -2, M1 PAM 6, M5 ag -2, CHRM1 agonist 4, CHRM1 antagonist 4 and CHRM5 PAM 1.
C#CCOCCOCCOCCNc1nc(N2CCN(C(=O)CCCCCCCCCCNC(=O)Cn3cc(C[C@@H](C)O)nn3)CC2)nc(N2CCN(C(=O)CCCCCCCCCCNC(=O)[C@H](CCCCN)n3cc(C[C@@H](C)CC)nn3)CC2)n1 was read as M5 antag -2, M1 PAM -18, M5 ag 0, CHRM1 agonist -8, CHRM1 antagonist 18 and CHRM5 PAM 15.
Cc1cccc(-c2noc(-c3csc([C@@H]4C[C@H](O)[C@@H](CO)O4)n3)n2)c1 was read as M5 antag 29*, M1 PAM 21, M5 ag 1, CHRM1 agonist 4, CHRM1 antagonist -17 and CHRM5 PAM -10.
O=C(OCC(=O)N1CCC(Cc2ccccc2)CC1)c1ccccc1F was read as M5 antag -2, M1 PAM 3, M5 ag 0, CHRM1 agonist -1, CHRM1 antagonist 4 and CHRM5 PAM 4.
Screening COc1ccc([C@H]2CC(=O)C=C(c3ccc(OC)c(OC)c3)C2)cc1 returned M5 antag -13, M1 PAM -1, M5 ag 5, CHRM1 agonist -3, CHRM1 antagonist -5 and CHRM5 PAM 8.
